Entries after “also recorded” stand apart in the source; their conditions may differ. Where two headings read alike, the source gives them in different places.
Legend:
[1] = system: SNI-induced mechanical allodynia; experiment: Spared nerve injury; assay type: in vivo, mouse
Summary of the method: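 On day 28 after spared nerve injury, 50 % paw withdrawal threshold measured by von Frey up-down method, at baseline and from 0 to 6 h after a single IP injection. Doses: 3, 10 and 30 mg/kg in males; 30 mg/kg in females; vehicle 30 % DMSO. AUC over 0–6 h. n = 8. Two-way ANOVA with Tukey; one-way ANOVA with Dunnett.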

potassium channels = experiment: Whole-cell patch-clamp recordings of total potassium currents; assay type: cell-based, rat
Summary of the method: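 Rat DRG neurons cultured in medium with 10 % FBS and 15 ng/ml NGF, on poly-D-lysine/laminin-coated coverslips at 37 °C, 5 % CO₂, and used within 24 h. Whole-cell patch clamp with test compound (10 µM) or 0.1 % DMSO in the external solution. Current density–voltage and peak current density (pA/pF) given as mean ± SEM.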

[2] = system: capsaicin-induced mechanical allodynia; experiment: Capsaicin pain model, mechanical allodynia; assay type: in vivo, mouse; conditions: 30 mg/kg IP
Summary of the method: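 Mice got intraplantar capsaicin (12 µg in 10 µL; vehicle 80 % saline, 10 % ethanol, 10 % Tween80) in the left footpad under isoflurane. One h later: single IP dose of test compound at 30 mg/kg or vehicle (30 % DMSO). 50 % paw withdrawal threshold by von Frey up-down method, baseline then 0–4 h post-dose. AUC over 0–4 h. n = 8 per sex. Two-way ANOVA with Tukey; one-way ANOVA with Dunnett for AUC.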

SH-SY5Y cells = SH-SY5Y cells treated at 5 µM; ref Drewry et al., 2022; cited from earlier work
PIKfyve = conditions: 403 wild-type human kinases; ref Drewry et al., 2022; cited from earlier work
naïve mice [3] = experiment: Rotarod test of motor coordination in naïve mice; assay type: in vivo, mouse; conditions: male and female naïve mice, 30 mg/kg IP
Summary of the method: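 Naïve male and female mice received test compound at 30 mg/kg IP, dissolved in 30 % DMSO. Motor coordination measured on the rotarod. A mouse that fell was placed back on the cylinder and the session continued.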

[4] = Snapshot pharmacokinetics in Balb/C mice; assay type: in vivo, mouse; conditions: 10 or 30 mg/kg IP or PO, up to five hours after dosing
viral entry = conditions: 1 µM, multiple cell types; ref Drewry et al., 2022; cited from earlier work
[5] = system: voltage-gated calcium channels; assay type: cell-based, rat
naïve mice [6] = experiment: Mechanical and cold sensitivity in naïve mice; assay type: in vivo, mouse; conditions: male and female naïve mice, 30 mg/kg IP
Summary of the method: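 Naïve male and female mice got test compound at 30 mg/kg IP in 30 % DMSO, with a 1 h wait before testing. Mechanical sensitivity measured with von Frey filaments by the up-down method. Cold sensitivity measured by applying an acetone drop to the hind paw.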

[7] = Snapshot/standard pharmacokinetics in CD-1 mice; assay type: in vivo, mouse; conditions: for half-life: male, CD-1, mouse, plasma
[8] = system: SNI-induced cold allodynia; experiment: Spared nerve injury; assay type: in vivo, mouse; conditions: for SNI-induced cold allodynia, AUC between 0 and 6 h: day 28 post-SNI
[9] = system: voltage-gated sodium channels; assay type: cell-based, rat; conditions: for Effect on density of sodium currents: acute application

CN(C)CC#Cc1ccc2[nH]c3c(c2c1)-c1nc(N)ncc1CCC3 [SGC-PIKFYVE-1]
SNI-induced tactile allodynia ([1]; female mice, 30 mg/kg IP): reduced SNI-induced tactile
Antiallodynic effect (AUC 0-6 h), dose dependence ([1]; male neuropathic mice, 3, 10 and 30 mg/kg IP): dose-dependent
Paw mechanical withdrawal threshold ([1]; male neuropathic mice, single IP injection 30 mg/kg, day 28 post-SNI): increase of the paw mechanical withdrawal threshold for four hours
IK+ current or peak densities (potassium channels; acute treatment, 10 μM, vs 0.1 % DMSO): did not alter
IV curve Peak/density (pA/pF) (potassium channels; total potassium currents, SGC-PIKFYVE-1 10 µM, DMSO control 184.90 ± 17.17): 213.92 ± 21.52 pA/pF
Capsaicin-induced nociceptive behaviors ([2]; female mice): able to reduce the nociceptive behaviors
Duration of reduction of capsaicin-induced allodynia ([2]; male mice, 1 h after intraplantar capsaicin): 2 h
Lysosomal homeostasis (SH-SY5Y cells): impacted lysosomal homeostasis
Kinome selectivity (PIKfyve): highly selective for PIKfyve
Motor coordination (rotarod) (naïve mice [3]): did not induce changes
Plasma concentration relative to cellular affinity for PIKfyve [4]: maintained well above the cellular affinity for PIKfyve
Viral entry (viral entry): inhibited viral entry
Calcium current density and peak current ([5]; 10 µM, vs 0.1 % DMSO): unaffected
Fast inactivation k ([5]; total calcium currents, SGC-PIKFYVE-1 10 µM, DMSO control 0.99 ± 0.01): 0.98 ± 0.02
Activation k ([5]; total calcium currents, SGC-PIKFYVE-1 10 µM, DMSO control 5.99 ± 0.64): 5.73 ± 0.58
Activation V0.5 (mV) ([5]; total calcium currents, SGC-PIKFYVE-1 10 µM, DMSO control −4.68 ± 0.73): −4.31 ± 0.67 mV
Fast inactivation V0.5 (mV) ([5]; total calcium currents, SGC-PIKFYVE-1 10 µM, DMSO control −36.91 ± 0.73): −34.76 ± 1.79 mV
IV curve Peak/density (pA/pF) ([5]; total calcium currents, SGC-PIKFYVE-1 10 µM, DMSO control −107.71 ± 14.20): −113.06 ± 13.24 pA/pF
Mechanical and cold sensitivity (naïve mice [6]): did not induce changes
Oral bioavailability and in vivo stability (snapshot PK) ([7]; CD-1 mice, 10 mg/kg IP or PO, five-hour time course): exhibited oral bioavailability and remained relatively stable in vivo
Detectability in plasma over twenty-four hours ([7]; CD-1 mice, 10 mg/kg IP or PO, no time points between 8 and 24 h): no longer detectable after eight hours
Adverse effects / tolerability ([7]; CD-1 mice, 30 mg/kg): did not induce any adverse effects; also recorded: well tolerated
Detectability in plasma over twenty-four hours ([7]; CD-1 mice, 30 mg/kg IP or PO): not detectable after eight hours
Plasma concentration relative to cellular affinity for PIKfyve ([7]; CD-1 mice, 30 mg/kg twice daily (BID) IP or PO): well above its cellular affinity for PIKfyve
half-life ([7]; ip): ~210 min
half-life ([7]; po, 30 mg/kg): 210 min
SNI-induced cold allodynia ([8]; female mice, 30 mg/kg IP): reduced
SNI-induced cold allodynia, AUC between 0 and 6 h ([8]; female mice, 30 mg/kg IP): reversed SNI-induced cold allodynia
SNI-induced cold allodynia, AUC between 0 and 6 h ([8]; male mice, 30 mg/kg IP): reversed SNI-induced cold allodynia
SNI-induced cold allodynia ([8]; male mice, 3, 10 and 30 mg/kg IP): reduced SNI-induced cold allodynia for six hours in a dose-dependent manner
Voltage-dependence of activation ([9]; 10 µM, compared to the vehicle): remained unchanged
Hyperpolarizing shift in the voltage-dependence of inactivation ([9]; 10 µM, vs vehicle): 4 mV
Activation k ([9]; SGC-PIKFYVE-1 1 µM, DMSO control 4.93 ± 0.44): 6.54 ± 0.66
Fast inactivation k ([9]; SGC-PIKFYVE-1 1 µM, DMSO control −13.64 ± 1.53): −14.49 ± 1.69
Activation V0.5 (mV) ([9]; SGC-PIKFYVE-1 1 µM, DMSO control −21.776 ± 0.50): −21.09 ± 0.74 mV
Fast inactivation V0.5 (mV) ([9]; SGC-PIKFYVE-1 1 µM, DMSO control −53.6 ± 1.56): −51.69 ± 1.67 mV
Activation k ([9]; SGC-PIKFYVE-1 10 µM, ProTxII set (Fig. 1), DMSO control 4.25 ± 0.42): 4.89 ± 0.56
Fast inactivation k ([9]; SGC-PIKFYVE-1 10 µM, ProTxII set (Fig. 1), DMSO control −11.11 ± 0.74): −10.32 ± 0.73
Activation V0.5 (mV) ([9]; SGC-PIKFYVE-1 10 µM, ProTxII set (Fig. 1), DMSO control −20.48 ± 0.48): −20.11 ± 0.63 mV
Fast inactivation V0.5 (mV) ([9]; SGC-PIKFYVE-1 10 µM, ProTxII set (Fig. 1), DMSO control −47.42 ± 0.79): −51.51 ± 0.79 mV
IV curve Peak/density (pA/pF) ([9]; SGC-PIKFYVE-1 10 µM, ProTxII set (Fig. 1), DMSO control −533.2 ± 42.99): −348.7 ± 38.42 pA/pF
Activation k ([9]; SGC-PIKFYVE-1 10 µM, VX-548 set (Fig. 2), DMSO control 3.70 ± 0.39): 3.73 ± 0.47
Fast inactivation k ([9]; SGC-PIKFYVE-1 10 µM, VX-548 set (Fig. 2), DMSO control −12.25 ± 1.08): −10.25 ± 1.63
Activation V0.5 (mV) ([9]; SGC-PIKFYVE-1 10 µM, VX-548 set (Fig. 2), DMSO control −24.61 ± 0.44): −20.18 ± 0.55 mV
Fast inactivation V0.5 (mV) ([9]; SGC-PIKFYVE-1 10 µM, VX-548 set (Fig. 2), DMSO control −52.39 ± 1.14): −58.85 ± 1.79 mV
IV curve Peak/density (pA/pF) ([9]; SGC-PIKFYVE-1 10 µM, VX-548 set (Fig. 2), DMSO control −358.2 ± 32.87): −189.7 ± 47.11 pA/pF
Effect on density of sodium currents ([9]; 1 µM): but not at 1 µM
Effect on density of sodium currents ([9]; 10 µM): decrease in the density of sodium currents

Cc1cccc(/C=N/Nc2cc(N3CCOCC3)nc(OCCc3ccccn3)n2)c1 [apilimod, reference compound]
Lysosomal homeostasis (SH-SY5Y cells): impacted lysosomal homeostasis

COc1c([C@H]2[C@H](C(=O)Nc3ccnc(C(N)=O)c3)O[C@@](C)(C(F)(F)F)[C@H]2C)ccc(F)c1F [VX-548, reference compound]
Activation k ([9]; VX-548 5 nM, DMSO control 3.70 ± 0.39): 6.18 ± 0.88
Fast inactivation k ([9]; VX-548 5 nM, DMSO control −12.25 ± 1.08): −9.98 ± 0.99
Activation V0.5 (mV) ([9]; VX-548 5 nM, DMSO control −24.61 ± 0.44): −19.51 ± 0.98 mV
Fast inactivation V0.5 (mV) ([9]; VX-548 5 nM, DMSO control −52.39 ± 1.14): −59.85 ± 1.10 mV
IV curve Peak/density (pA/pF) ([9]; VX-548 5 nM, DMSO control −358.2 ± 32.87): −200.5 ± 35.37 pA/pF

ProTxII [reference compound]
Activation k ([9]; ProTxII 5 nM, DMSO control 4.25 ± 0.42): 4.17 ± 0.49
Fast inactivation k ([9]; ProTxII 5 nM, DMSO control −11.11 ± 0.74): −11.11 ± 1.15
Activation V0.5 (mV) ([9]; ProTxII 5 nM, DMSO control −20.48 ± 0.48): −14.89 ± 0.57 mV
Fast inactivation V0.5 (mV) ([9]; ProTxII 5 nM, DMSO control −47.42 ± 0.79): −53.17 ± 1.24 mV
IV curve Peak/density (pA/pF) ([9]; ProTxII 5 nM, DMSO control −533.2 ± 42.99): −207.3 ± 57.12 pA/pF

— article PMC11665415 (Neurobiology of Pain, 2024)
